# Compounds with a hit are over-represented: about 1.6% of the library has one in this group of screens.
# NR2E3 ag-1: NR2E3 agonists in two-hybrid cells, primary screen, cell-based, luminescence, CHO-S, Gal4-NCOR/VP16-NR2E3. Photoreceptor-specific nuclear receptor (Homo sapiens), Q9Y5X4. luciferase. inhibition of corepressor binding, % at 3.98 µM. 360,000 compounds, 0.35% hits. AID 602229, 2012;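 active = inhibition above the mean of all tested compounds plus 3 SD, cut at about 70% in these data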;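 note: 0% = DMSO with NR2E3 transfected cells and 100% = cells lacking NR2E3 construct; higher means lower luciferase signal from less NR2E3 corepressor binding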
# NR2E3 ag-2: inhibitors of NR2E3-RetCOR corepressor binding, primary screen, NR2E3 agonist project, biochemical, TR-FRET, GST-NR2E3, biotin-RetCOR. 320,000 compounds, 0.12% hits. 1536-well. AID 2300, 2010. inhibition of corepressor binding, % at 4.78 µM. Photoreceptor-specific nuclear receptor (Homo sapiens), Q9Y5X4;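 active = percent inhibition above the cutoff of mean plus 3 SD of all tested compounds, set per screening campaign, cut at about 20% in these data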;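 note: 0% = DMSO wells and 100% = biotin wells as full block of FRET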
#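 System: GST-tagged NR2E3 plus biotinylated RetCOR corepressor; Amount: 1.35 nM GST-tagged NR2E3 final; Dosing: single nominal compound dose of 4.8 µM; Schedule: 5 h incubation at 4 °C; Technique: TR-FRET with europium anti-GST and streptavidin-D2, 340 nm excitation; Controls: biotin wells as high control, 0.6% DMSO wells as low control.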
# PKA-R1A activ: activators of PKA-R1A holoenzyme, primary screen, biochemical, fluorescence polarization, Cy5-IP20, bovine R1A, mouse PKAc. cAMP-dependent protein kinase type I-alpha regulatory subunit (Bos taurus) + …. PKA-R1A dissociation; scaled: DMSO 0%, 113 µM cGMP 100%. activation, % at 11.4 µM. 340,000 compounds, 0.083% hits. AID 504707, 2011;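 active = percent activation above the mean of all tested compounds plus 3 SD, cut at about 19% in these data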;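 note: higher means more PKAc released from R1A so a rise in polarization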
# PG9 Ab binder: binders of HIV-1 gp120 antibody PG9, primary screen, biochemical, TR-FRET; TR-FRET gp120-PG9 antibody binding; inhibition, % at 6.7 µM; 360,000 compounds, 0.43% hits; AID 624416, 2012; in the data active = inhibition above about 8.5%
# PKA-R2B act: activators of PKA-R2B holoenzyme, primary screen, biochemical, fluorescence polarization, Cy5-IP20, human; cAMP-dependent protein kinase catalytic subunit beta (Homo sapiens) + cAMP-dependent …; PKA-R2B holoenzyme dissociation; R2B truncated from residue 108, S112A mutant; 0% DMSO only, 100% 113 µM cGMP; activation, % at 11.4 µM; 340,000 compounds, 0.079% hits;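 active = activation above a cutoff set at the mean over all compounds plus 3 SD, cut at about 18% in these data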;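 note: higher means more holoenzyme dissociation and a rise in polarization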
# Rev-erbA mod: modulators of Rev-erb alpha DNA binding, primary screen, biochemical, FITC-DNA, fluorescence polarization, uHTS; activity, % at 10 µM; 370,000 compounds, 0.79% hits; Rev-erbα–FITC-DNA binding, 90 min; Nuclear receptor subfamily 1 group D member 1 (Homo sapiens), P20393;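 active = activity above about 14%, limit read from the data; passing the limit was not always enough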;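 note: 0% = DMSO wells with 35 nM protein and 100% = DMSO wells with 750 nM protein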
# Target sequence (P20393 whole entry, looked up): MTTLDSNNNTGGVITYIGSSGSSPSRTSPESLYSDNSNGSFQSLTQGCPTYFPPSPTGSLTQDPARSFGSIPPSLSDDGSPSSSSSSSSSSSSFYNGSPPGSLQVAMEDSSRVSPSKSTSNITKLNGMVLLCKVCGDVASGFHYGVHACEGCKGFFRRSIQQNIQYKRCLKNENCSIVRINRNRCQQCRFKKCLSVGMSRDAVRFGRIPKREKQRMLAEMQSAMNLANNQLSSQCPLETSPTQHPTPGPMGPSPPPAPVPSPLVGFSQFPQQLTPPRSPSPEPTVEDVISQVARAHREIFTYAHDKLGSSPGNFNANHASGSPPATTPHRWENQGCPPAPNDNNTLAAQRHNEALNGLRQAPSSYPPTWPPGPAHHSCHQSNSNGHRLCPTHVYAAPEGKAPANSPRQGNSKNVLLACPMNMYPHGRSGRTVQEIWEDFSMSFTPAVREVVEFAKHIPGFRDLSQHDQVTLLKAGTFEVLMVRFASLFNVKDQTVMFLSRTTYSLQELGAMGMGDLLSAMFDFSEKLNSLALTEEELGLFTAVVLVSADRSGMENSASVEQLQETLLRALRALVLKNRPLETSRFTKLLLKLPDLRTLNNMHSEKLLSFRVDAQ
# NR2E3 ag confirm: NR2E3 agonist confirmation in cells, cell-based, luminescence, CHO-S two-hybrid; shares compounds with NR2E3 ag-1; AID 624378, 2012; CHO-S mammalian two-hybrid NR2E3-NCOR, luciferase luminescence; inhibition, % at 3.98 µM; 2,300 compounds, 51% hits;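 active = average inhibition above a cutoff equal to the mean inhibition of all tested compounds plus one SD, cut at about 70% in these data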;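 note: 0% = DMSO in NR2E3 cells and 100% = DMSO in cells lacking NR2E3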
# VP16 counter: GAL4-VP16 reporter modulators, confirmation, counter-screen for NR2E3 agonist project, cell-based, luminescence, CHO-S, high throughput; CHO-S GAL4-VP16 luciferase reporter; AID 624379, 2012; shares compounds with NR2E3 ag-1; inhibition, % at 3.98 µM; 2,300 compounds, 29% hits;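 active = mean inhibition above a cutoff equal to the average over all tested compounds plus one standard deviation, cut at about 70% in these data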;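 note: luciferase from a UAS reporter driven by GAL4-VP16 transactivation; 0% = DMSO with VP16-transfected cells and 100% = DMSO with cells lacking VP16; higher means less reporter light so more repression of VP16 activity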
# The depositor's hits bear a star; . = no result shown.
SMILES,NR2E3 ag-1,NR2E3 ag-2,PKA-R1A activ,PG9 Ab binder,PKA-R2B act,Rev-erbA mod,NR2E3 ag confirm,VP16 counter
CCC1(C)CC(=O)NC(=O)C1,.,.,.,.,.,3,.,.
C[C@]12CC[C@H](OC3OC(O)C(O)C(O)C3O)C=C1CCC1C2CC[C@]2(C)[C@@H](c3ccc(=O)oc3)CC[C@]12O (stereo partly drawn),.,.,.,.,.,-4,.,.
CC(C)=CC1C(C(=O)OC(C#N)c2cccc(Oc3ccccc3)c2)C1(C)C (stereo not drawn),.,.,.,.,.,2,.,.
CCOC(=O)CC[C@@H]1CC[C@]2(CCCN(Cc3cccnc3)C2)O1,.,.,.,.,.,-1,.,.
CC(C)c1ccc(C(c2c(O)c3ccccc3oc2=O)c2c(O)c3ccccc3oc2=O)cc1,75*,.,-3,-2,-13,-7,91*,53
Oc1c(Cl)cccc1Cc1cc(Cl)cc(Cl)c1O,98*,.,-9,-3,-12,-6,100*,93*
O=C1OC(c2ccc(O)c(S(=O)(=O)O)c2)(c2ccc(O)c(S(=O)(=O)O)c2)c2c(Br)c(Br)c(Br)c(Br)c21,.,.,.,.,.,-5,.,.
C=C1C(=O)O[C@@H]2C[C@@H](C)[C@@H]3C4OC4C(=O)[C@@]3(C)[C@@H](O)[C@H]12 (stereo partly drawn),77*,-4,-1,1,-2,4,-11,2
C=C(C=O)CC1CC(O)[C@]2(C)OC3CC4OC5C[C@]6(C)O[C@]7(C)CCC8OC9C[C@]%10(C)OC%11C(C)=CC(=O)OC%11CC%10OC9C[C@@H](C)C8OC7CC6O[C@]5(C)C/C=C\C4OC3CC2O1 (stereo partly drawn),.,.,.,.,.,-1,.,.
COC(=O)C1=C(c2c(C)noc2C)C[C@@H]2CC[C@H]1N2C(=O)NC(C)C,-5,1,4,-3,-5,-4,.,.
CCC1CN2CCc3cc(OC)c(OC)cc3C2CC1CC1NCCc2c1[nH]c1ccc(O)cc21 (stereo not drawn),102*,.,3,-1,-4,5,99*,99*
CC1=C2CCC3C(CC[C@]4(C)C(=O)CCC34)[C@@]2(C)CCC1=O (stereo partly drawn),.,.,.,.,.,4,.,.
CC(=O)O[C@H]1C[C@@H]2OC3C=C(C)CCC3(C)[C@@]1(C)[C@@]21CO1 (stereo partly drawn),101*,.,2,-2,-13,-5,98*,97*
C=C1C(=O)O[C@@H]2C[C@@H](C)[C@@H]3C=CC(=O)[C@@]3(C)[C@@H](OC(=O)CC(=O)O[C@H]3[C@@H]4C(=C)C(=O)O[C@@H]4C[C@@H](C)[C@@H]4C=CC(=O)[C@]43C)[C@H]12,96*,2,9,-1,-2,-12,101*,97*
O=[N+]([O-])c1ccc(N(CCO)CCO)c2c1no[n+]2[O-],76*,.,1,-5,-3,5,54,44
CC(C)(C)NC(=O)C1CN=C(c2ccccc2)c2cc(Cl)ccc2N1C(=O)C1CCC1 (stereo not drawn),.,.,.,.,.,1,.,.
CC(C)(C)c1ccc(CSc2cnn(C(C)(C)C)c(=O)c2Cl)cc1,107*,-2,2,0,5,3,100*,93*
COC1C(O)CC(OC2CC(Oc3cc4cc5c(c(O)c4c(O)c3C)C(=O)[C@@H](OC3CC(OC4CC(OC6CC(C)(O)C(OC(C)=O)C(C)O6)C(O)C(C)O4)C(O)C(C)O3)[C@H]([C@H](OC)C(=O)C(O)[C@H](C)O)C5)OC(C)C2OC(C)=O)OC1C (stereo partly drawn),.,.,.,.,.,-4,.,.
